Assay results reported in ChEMBL document CHEMBL1129626, “Cyclic HIV protease inhibitors: synthesis, conformational analysis, P2/P2' structure-activity relationship, and molecular recognition of cyclic ureas” (J Med Chem, 1996).

Legend:
[1] = tested on: Human immunodeficiency virus 1; experiment: Inhibition of viral infection in HIV-1 (RF)-infected MT-2 cells with an oligonucleotide-based sandwich hybridization assay.; type: functional, MT2
Summary of the method: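 Uninfected MT-2 cells were preincubated for 30 min with serial dilutions of compound, then infected with HIV-1 RF and cultured for 3 days at 37 °C, 5% CO2. Lysates were assayed for viral RNA by microtiter oligonucleotide sandwich hybridization.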

[2] = biological target: Human immunodeficiency virus type 1 protease (Human immunodeficiency virus 1, UniProt Q72874); experiment: Inhibitory activity against HIV-1 protease
Summary of the method: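 HIV-1 protease Ki from cleavage of a fluorescent peptide substrate, products resolved by HPLC. Inhibitor was tested at four concentrations spanning 0.1–10 000 nM, the range chosen per inhibitor.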

[3] = Bioavailability as maximal plasma concentration in rats; type: ADME, organism-based; details: rat
Summary of the method: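 Rats (n = 4/group) were given an oral dose of 10 mg/kg in a propylene glycol / poly(ethylene glycol) 400 / water formulation. Cmax is the observed peak plasma concentration after the oral dose. F% is AUC(po)/AUC, with AUC taken from time zero to infinity and normalized for dose.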

[4] = Human immunodeficiency virus 1, MT2

| SMILES | IC90 [1, 4] [µM] | Ki [2] [µM] | Cmax [3] [µM] | IC90 [1] [µM] |
| --- | --- | --- | --- | --- |
| O=C1N(Cc2ccc(Br)cc2)[C@H](Cc2ccccc2)[C@H](O)[C@@H](O)[C@@H](Cc2ccccc2)N1Cc1ccc(Br)cc1 | 8.1 | 0.027 |  |  |
| CC(C)CCCCN1C(=O)N(CCCCC(C)C)[C@H](Cc2ccccc2)[C@H](O)[C@@H](O)[C@H]1Cc1ccccc1 | > 95 | 0.03 |  |  |
| O=C1N(Cc2cccc(I)c2)[C@H](Cc2ccccc2)[C@H](O)[C@@H](O)[C@@H](Cc2ccccc2)N1Cc1cccc(I)c1 | 3 | 0.00042 |  |  |
| O=C1N(Cc2ccc(CO)cc2)[C@H](Cc2ccccc2)[C@H](O)[C@@H](O)[C@@H](Cc2ccccc2)N1Cc1ccc2ccccc2c1 | 0.21 | 0.00093 |  |  |
| C=COCCN1C(=O)N(CCOC=C)[C@H](Cc2ccccc2)[C@H](O)[C@@H](O)[C@H]1Cc1ccccc1 | > 107 | 0.06 |  |  |
| CC(C)CCCN1C(=O)N(CCCC(C)C)[C@H](Cc2ccccc2)[C@H](O)[C@@H](O)[C@H]1Cc1ccccc1 | 8.1 | 0.007 |  |  |
| O=C1N(Cc2cccnc2)[C@H](Cc2ccccc2)[C@H](O)[C@@H](O)[C@@H](Cc2ccccc2)N1Cc1ccc2ccccc2c1 | 0.72 | 0.0052 |  |  |
| O=C1N(CCN2CCOCC2)[C@H](Cc2ccccc2)[C@H](O)[C@@H](O)[C@@H](Cc2ccccc2)N1CCN1CCOCC1 | > 91 |  |  |  |
| CCCCCCCN1C(=O)N(CCCCCCC)[C@H](Cc2ccccc2)[C@H](O)[C@@H](O)[C@H]1Cc1ccccc1 | > 96 | 0.26 |  |  |
| CCCN1C(=O)N(Cc2ccc3ccccc3c2)[C@H](Cc2ccccc2)[C@H](O)[C@@H](O)[C@H]1Cc1ccccc1 | 3.3 | 0.0011 |  |  |
| O=C1N(Cc2ccc(C(F)(F)F)cc2)[C@H](Cc2ccccc2)[C@H](O)[C@@H](O)[C@@H](Cc2ccccc2)N1Cc1ccc(C(F)(F)F)cc1 | 7.2 |  |  |  |
| O=C1N(Cc2ccccc2)[C@H](Cc2ccccc2)[C@H](O)[C@@H](O)[C@@H](Cc2ccccc2)N1Cc1ccccc1 | 0.83 | 0.003 | 1.3 |  |
| O=C1N(Cc2ccc3ccccc3c2)[C@H](Cc2ccccc2)[C@H](O)[C@@H](O)[C@@H](Cc2ccccc2)N1CC1CC1 | 1.3 | 0.0015 |  |  |
| Nc1cccc(CN2C(=O)N(Cc3ccc4ccccc4c3)[C@H](Cc3ccccc3)[C@H](O)[C@@H](O)[C@H]2Cc2ccccc2)c1 | 0.084 | 0.001 |  |  |
| O=C1N(Cc2cccc(Br)c2)[C@H](Cc2ccccc2)[C@H](O)[C@@H](O)[C@@H](Cc2ccccc2)N1Cc1cccc(Br)c1 | 1.2 | 0.0014 |  |  |
| CCOCCN1C(=O)N(CCOCC)[C@H](Cc2ccccc2)[C@H](O)[C@@H](O)[C@H]1Cc1ccccc1 | > 106 | 1.1 |  |  |
| O=C1N(Cc2ccccc2Cl)[C@H](Cc2ccccc2)[C@H](O)[C@@H](O)[C@@H](Cc2ccccc2)N1Cc1ccccc1Cl | 11.3 | 0.24 |  |  |
| O=C1N(Cc2ccc(CO)cc2)[C@H](Cc2ccccc2)[C@H](O)[C@@H](O)[C@@H](Cc2ccccc2)N1Cc1ccc(CO)cc1 |  | 1.65 |  | 51 |
| O=C1N(Cc2ccc(F)cc2)[C@H](Cc2ccccc2)[C@H](O)[C@@H](O)[C@@H](Cc2ccccc2)N1Cc1ccc(F)cc1 | 0.6 | 0.0014 | 1.6 |  |
| C=CCN1C(=O)N(Cc2ccc3ccccc3c2)[C@H](Cc2ccccc2)[C@H](O)[C@@H](O)[C@H]1Cc1ccccc1 | 0.99 | 0.0014 |  |  |
| O=C1N(Cc2cccc(F)c2)[C@H](Cc2ccccc2)[C@H](O)[C@@H](O)[C@@H](Cc2ccccc2)N1Cc1cccc(F)c1 | 0.71 | 0.003 |  |  |
| Cc1cccc(CN2C(=O)N(Cc3cccc(C)c3)[C@H](Cc3ccccc3)[C@H](O)[C@@H](O)[C@H]2Cc2ccccc2)c1 | 2.4 | 0.007 |  |  |
| CC(C)CN1C(=O)N(CC(C)C)[C@H](Cc2ccccc2)[C@H](O)[C@@H](O)[C@H]1Cc1ccccc1 | > 100 | 0.049 |  |  |
| O=C1N(Cc2cccc(Cl)c2)[C@H](Cc2ccccc2)[C@H](O)[C@@H](O)[C@@H](Cc2ccccc2)N1Cc1cccc(Cl)c1 | 1.3 | 0.00089 | 0.3 |  |
| CCCCN1C(=O)N(CCCC)[C@H](Cc2ccccc2)[C@H](O)[C@@H](O)[C@H]1Cc1ccccc1 | 0.68 | 0.0014 |  |  |
| O=C1N(CC2CCCC2)[C@H](Cc2ccccc2)[C@H](O)[C@@H](O)[C@@H](Cc2ccccc2)N1CC1CCCC1 | 1.7 | 0.0043 | 0.2 |  |
| O=C1N(Cc2ccccn2)[C@H](Cc2ccccc2)[C@H](O)[C@@H](O)[C@@H](Cc2ccccc2)N1Cc1ccccn1 | 49 | 0.145 |  |  |
| O=C1N(CC2CCCCC2)[C@H](Cc2ccccc2)[C@H](O)[C@@H](O)[C@@H](Cc2ccccc2)N1CC1CCCCC1 | > 96 | 0.037 |  |  |
